19 compounds from ChEMBL document CHEMBL1138009, “3-[3-Fluoro-5-(5-pyridin-2-yl-2H-tetrazol-2-yl)phenyl]-4-methylpyridine: a highly potent and orally bioavailable metabotropic glutamate subtype 5 (mGlu5) receptor antagonist” (Bioorg Med Chem Lett, 2004) can be followed below.

Molecules are shown by their SMILES.

In data set [1] the target is T1, Metabotropic glutamate receptor 5 (Rattus norvegicus, UniProt P31424). Nature of the data set: Binding affinity towards Metabotropic glutamate receptor was determined by displacing [3H]3-methoxy-5-(pyridin-2-ylethynyl)pyridine from rat cortical membranes. A digest of the protocol: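 Radioligand displacement of [3H]-3-methoxy-5-(pyridin-2-ylethynyl)pyridine from rat cortical membranes by test compounds; n = 2–4, SD ≈ ±25%.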

In data set [2] the target is T1, Metabotropic glutamate receptor 5. Nature of the data set: Antagonistic activity against Metabotropic glutamate receptor 5 in [Ca2+] flux assay using glutamate (10 uM) as agonist. The data set is classed as functional. A digest of the protocol:
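Cell-based high-throughput functional assay; glutamate 10 μM as agonist; antagonism read as change in cytosolic Ca2+ by fluorescence detection; n = 2–4, SD ≈ ±25%.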

Data set [3] is described as follows: Half life i.v. dosing at 2 mg/kg of 50% PEG400/H 20, po dosing at 10 mg/kg. The data set is classed as ADME, organism-based. The following applies: rat, in vivo.
Data set [4] is described as follows: Plasma clearance i.v. dosing at 2 mg/kg of 50% PEG400/H 20, po dosing at 10 mg/kg. The format is ADME, organism-based. The following applies: rat, iv, read-out: Clp.
Data set [5] can be described thus: Oral bioavailability after i.v. dosing at 2 mg/kg of 50% PEG400/H 20, po dosing at 10 mg/kg. The following applies: rat, in vivo. The format is ADME, organism-based.
Data set [6] can be described thus: Maximum concentration i.v. dosing at 2 mg/kg of 50% PEG400/H 20, po dosing at 10 mg/kg. The data set is classed as ADME, organism-based. The following applies: rat, in vivo.
Data set [7] addresses Metabotropic glutamate receptor 5 (Rattus norvegicus) (UniProt P31424). Nature of the data set: Effective dose against rat Metabotropic glutamate receptor 5 occupancy after i.p. dosing at 10 mg/kg of 50% PEG400/H 20. On the set-up: dose 10 mg/kg. The format is functional, organism-based. A digest of the protocol: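 Rat receptor occupancy: compound given 10 mg/kg intraperitoneally in 50% PEG 400/H2O, occupancy measured at 1 h; hippocampal and plasma levels also determined at 1 h.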

Data set [8] can be described thus: Oral bioavailability i.v. dosing at 2 mg/kg of 50% PEG400/H 20, po dosing at 10 mg/kg. The format is ADME, organism-based. The following applies: rat, in vivo.

T1 sequence (P31424 whole entry): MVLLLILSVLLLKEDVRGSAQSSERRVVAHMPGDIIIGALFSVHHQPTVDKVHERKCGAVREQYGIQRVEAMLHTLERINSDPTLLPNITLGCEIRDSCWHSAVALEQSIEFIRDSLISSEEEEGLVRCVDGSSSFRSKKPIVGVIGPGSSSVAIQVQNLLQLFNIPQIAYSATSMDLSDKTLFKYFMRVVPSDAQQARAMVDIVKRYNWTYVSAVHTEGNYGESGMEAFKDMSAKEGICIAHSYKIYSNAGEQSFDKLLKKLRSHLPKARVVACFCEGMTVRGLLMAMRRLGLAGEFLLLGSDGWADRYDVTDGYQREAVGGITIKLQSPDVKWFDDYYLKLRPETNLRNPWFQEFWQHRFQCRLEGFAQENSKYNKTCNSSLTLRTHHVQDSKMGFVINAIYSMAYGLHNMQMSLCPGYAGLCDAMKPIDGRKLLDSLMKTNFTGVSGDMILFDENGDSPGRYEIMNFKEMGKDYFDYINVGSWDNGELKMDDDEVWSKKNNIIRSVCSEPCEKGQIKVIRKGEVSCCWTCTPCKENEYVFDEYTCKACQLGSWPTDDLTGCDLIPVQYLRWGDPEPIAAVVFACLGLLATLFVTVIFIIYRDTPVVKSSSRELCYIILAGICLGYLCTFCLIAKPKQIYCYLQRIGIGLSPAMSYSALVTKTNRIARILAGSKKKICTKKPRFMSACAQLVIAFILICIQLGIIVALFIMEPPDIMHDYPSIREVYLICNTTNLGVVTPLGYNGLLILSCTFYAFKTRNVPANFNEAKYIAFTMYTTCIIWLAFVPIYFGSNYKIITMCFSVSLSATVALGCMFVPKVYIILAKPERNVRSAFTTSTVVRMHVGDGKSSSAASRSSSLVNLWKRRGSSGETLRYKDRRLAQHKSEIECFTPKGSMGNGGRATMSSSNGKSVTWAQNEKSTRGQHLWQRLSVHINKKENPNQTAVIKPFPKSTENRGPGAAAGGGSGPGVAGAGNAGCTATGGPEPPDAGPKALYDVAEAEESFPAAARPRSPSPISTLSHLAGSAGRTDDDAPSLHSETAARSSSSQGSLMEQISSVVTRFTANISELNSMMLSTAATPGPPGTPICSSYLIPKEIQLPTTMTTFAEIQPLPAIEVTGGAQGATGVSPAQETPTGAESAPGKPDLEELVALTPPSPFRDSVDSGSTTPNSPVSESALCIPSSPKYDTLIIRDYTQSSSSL
Chain of Metabotropic glutamate receptor 5 (Rattus norvegicus) (P31424 21-1203 limits assumed): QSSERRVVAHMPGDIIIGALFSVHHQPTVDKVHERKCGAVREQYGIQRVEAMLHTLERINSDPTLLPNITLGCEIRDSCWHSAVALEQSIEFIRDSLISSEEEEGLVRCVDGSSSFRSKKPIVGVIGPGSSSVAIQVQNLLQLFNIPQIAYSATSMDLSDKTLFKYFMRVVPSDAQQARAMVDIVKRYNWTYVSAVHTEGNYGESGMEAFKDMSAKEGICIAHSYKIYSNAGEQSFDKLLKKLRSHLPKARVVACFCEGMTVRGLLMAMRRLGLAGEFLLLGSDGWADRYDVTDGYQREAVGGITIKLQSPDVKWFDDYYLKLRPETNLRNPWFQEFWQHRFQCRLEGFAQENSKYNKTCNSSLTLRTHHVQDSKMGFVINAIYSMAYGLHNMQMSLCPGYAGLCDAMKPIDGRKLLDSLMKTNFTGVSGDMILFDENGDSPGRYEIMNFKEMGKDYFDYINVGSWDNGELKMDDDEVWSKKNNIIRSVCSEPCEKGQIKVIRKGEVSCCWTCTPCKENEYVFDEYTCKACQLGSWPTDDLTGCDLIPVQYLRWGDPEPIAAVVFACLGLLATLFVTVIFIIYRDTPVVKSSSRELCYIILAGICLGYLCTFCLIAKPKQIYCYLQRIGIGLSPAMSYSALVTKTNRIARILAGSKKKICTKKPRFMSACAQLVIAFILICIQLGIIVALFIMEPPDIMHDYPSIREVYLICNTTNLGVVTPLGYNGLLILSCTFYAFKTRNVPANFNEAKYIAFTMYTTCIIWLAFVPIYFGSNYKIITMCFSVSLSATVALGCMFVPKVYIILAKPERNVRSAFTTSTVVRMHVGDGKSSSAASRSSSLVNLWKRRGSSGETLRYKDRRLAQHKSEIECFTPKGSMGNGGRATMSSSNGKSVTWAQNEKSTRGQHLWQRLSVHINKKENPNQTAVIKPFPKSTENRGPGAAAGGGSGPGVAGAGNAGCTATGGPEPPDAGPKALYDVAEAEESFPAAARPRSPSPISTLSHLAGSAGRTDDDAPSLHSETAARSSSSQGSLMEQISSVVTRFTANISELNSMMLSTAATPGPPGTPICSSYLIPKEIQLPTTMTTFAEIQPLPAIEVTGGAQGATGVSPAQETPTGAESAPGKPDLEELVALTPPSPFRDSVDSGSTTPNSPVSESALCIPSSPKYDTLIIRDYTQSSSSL

Turning to `Cc1cccnc1-c1cc(F)cc(-n2nnc(-c3ccccn3)n2)c1`, affinity in data set [1] was put at a Ki of 24 nM. The concentration for half-maximal inhibition (IC50) – broadly, the concentration at which inhibition is half-maximal – in data set [2] is 31 nM.
Consider `Cc1ccc(-c2cc(F)cc(-n3nnc(-c4ccccn4)n3)c2)cn1`, for which the Ki – broadly, the equilibrium dissociation constant of an inhibitor or competing ligand from its target – in data set [1] amounted to 36 nM. The half-maximal inhibitory concentration (IC50) in data set [2] is 57 nM.
Compound `Cc1ccc(-c2cc(F)cc(-n3nnc(-c4ccccn4)n3)c2)cc1` came in with an IC50 in data set [2] above 3000 nM.
Regarding `Nc1ccncc1-c1cc(F)cc(-n2nnc(-c3ccccn3)n2)c1`, the affinity in data set [1] corresponds to a Ki of 20 nM. The 50% inhibitory concentration (IC50) in data set [2] came out at 108 nM.
In data set [1], `Fc1cc(-c2ccccc2)cc(-n2nnc(-c3ccccn3)n2)c1` displayed an inhibitory constant (Ki) of 53 nM. Also, the IC50 in data set [2] was 247 nM.
For `N#Cc1cc(F)cc(-n2nnc(-c3ccccn3)n2)c1`, the T1/2 in data set [3] stood at 2.9 h. Besides, in data set [1], the Ki turned out to be 14 nM. Also, the clearance in data set [4] came out at 17 mL/min/kg. The compound also displayed an IC50 in data set [2] of 4 nM. The bioavailability (in general, the share of a dose that reaches the circulation, judged against a reference dose that is usually intravenous) in data set [5] came out at 26%.
`Cc1cccc(-c2cc(F)cc(-n3nnc(-c4ccccn4)n3)c2)c1` registered a half-maximal inhibitory concentration (IC50) in data set [2] of 1470 nM.
Take `Fc1cc(-c2ccccn2)cc(-n2nnc(-c3ccccn3)n2)c1`: the affinity in data set [1], expressed as Ki, was 95 nM. Besides, the IC50 in data set [2] was found to be 39 nM.
On the same counts, the results for `Fc1cc(-c2cccnc2)cc(-n2nnc(-c3ccccn3)n2)c1` are 37 nM and 12 nM.
On to `Cc1ccncc1-c1cc(F)cc(-n2nnc(-c3ccccn3)n2)c1`, for which the half-life (in general, the time in which the quantity being followed falls by half) in data set [3] is 1.6 h. In data set [1], the Ki was determined as 2 nM. In data set [4], the clearance is 39 mL/min/kg. In data set [2], this compound gave a half-maximal inhibitory concentration (IC50) of 5 nM. Also, the highest concentration (Cmax) – broadly, the maximum level reached in the sampled fluid or tissue – in data set [6] was 900 nM. Also, the Occupancy in data set [7] is 95. The compound also had a bioavailability in data set [8] of 12%.
In data set [1], `N#Cc1ccccc1-c1cc(F)cc(-n2nnc(-c3ccccn3)n2)c1` had an inhibition constant Ki of 4 nM. Also, the IC50 in data set [2] is 6 nM.
Regarding `Cc1cncc(-c2cc(F)cc(-n3nnc(-c4ccccn4)n3)c2)c1`, in data set [1], affinity was put at a Ki of 272 nM. This compound returned a 50% inhibitory concentration (IC50) in data set [2] of 499 nM.
The compound `Nc1cccnc1-c1cc(F)cc(-n2nnc(-c3ccccn3)n2)c1` came in with a Ki in data set [1] of 31 nM. The concentration for half-maximal inhibition (IC50) in data set [2] is 19 nM.
In data set [1], `Cc1ccccc1-c1cc(F)cc(-n2nnc(-c3ccccn3)n2)c1` came in with a Ki of 23 nM. The same compound came in with an IC50 in data set [2] of 120 nM.
`Cc1cnccc1-c1cc(F)cc(-n2nnc(-c3ccccn3)n2)c1`: affinity in data set [1] was put at a Ki of 33 nM. In data set [2], this compound returned a half-maximal inhibitory concentration (IC50) of 63 nM.
Regarding `N#Cc1cccc(-c2cc(F)cc(-n3nnc(-c4ccccn4)n3)c2)c1`, the Ki in data set [1] worked out at 12 nM. The compound further displayed a half-maximal inhibitory concentration (IC50) in data set [2] of 253 nM.
`Fc1cc(-c2ccncc2)cc(-n2nnc(-c3ccccn3)n2)c1` registered a Ki in data set [1] of 575 nM. In addition, in data set [2], the 50% inhibitory concentration (IC50) is 956 nM.
In turn, `Cc1ncccc1-c1cc(F)cc(-n2nnc(-c3ccccn3)n2)c1` registered an inhibition constant Ki in data set [1] of 45 nM. Further, in data set [2], the 50% inhibitory concentration (IC50) is 41 nM.
The like results for `Nc1ccccc1-c1cc(F)cc(-n2nnc(-c3ccccn3)n2)c1` were, in that order, 7 nM and 8 nM.
